# Test results from ChEMBL document CHEMBL4387722.
# pEC50, pIC50: −log10 of the molar value.
# Columns and labels:
# [1] = molecular target: T1, Phosphotyrosine protein phosphatase (Mycobacterium tuberculosis, UniProt A0A045ISB3); assay: Inhibition of Mycobacterium tuberculosis His-tagged PtpB expressed in Escherichia coli Rosetta 2 (DE3) using pNPP as substrate after 30 mins by spectrophotometric method
# T1 sequence (A0A045ISB3 whole entry): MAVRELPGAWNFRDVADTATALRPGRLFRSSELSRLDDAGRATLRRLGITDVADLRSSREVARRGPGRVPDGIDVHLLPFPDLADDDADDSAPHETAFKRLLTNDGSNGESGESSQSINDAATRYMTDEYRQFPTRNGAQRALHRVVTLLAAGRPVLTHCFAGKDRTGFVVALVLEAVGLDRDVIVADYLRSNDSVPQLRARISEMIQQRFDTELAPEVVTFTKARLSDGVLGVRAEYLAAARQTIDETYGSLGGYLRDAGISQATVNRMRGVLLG
# [2] = molecular target: T2, Tyrosine-protein phosphatase non-receptor type 1 (Homo sapiens, UniProt P18031); assay: Inhibition of human PTPN1 expressed in Escherichia coli Rosetta 2 (DE3) using pNPP as substrate after 45 mins by spectrophotometric method
# T2 sequence (P18031 whole entry): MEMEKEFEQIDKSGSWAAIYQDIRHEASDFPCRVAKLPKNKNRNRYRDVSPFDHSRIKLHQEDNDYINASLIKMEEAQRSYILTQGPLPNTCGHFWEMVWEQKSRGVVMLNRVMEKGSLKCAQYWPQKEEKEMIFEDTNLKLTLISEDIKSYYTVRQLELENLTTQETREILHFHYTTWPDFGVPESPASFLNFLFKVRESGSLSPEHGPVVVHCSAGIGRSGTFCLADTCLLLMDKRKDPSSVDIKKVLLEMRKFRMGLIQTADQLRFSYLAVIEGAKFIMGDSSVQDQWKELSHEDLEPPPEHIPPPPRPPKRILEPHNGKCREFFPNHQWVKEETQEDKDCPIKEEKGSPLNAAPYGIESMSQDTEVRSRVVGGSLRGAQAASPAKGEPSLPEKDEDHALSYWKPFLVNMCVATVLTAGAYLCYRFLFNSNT
# [3] = molecular target: T3, Tyrosine-protein phosphatase non-receptor type 2 (Homo sapiens, UniProt P17706); assay: Inhibition of human PTPN2 expressed in Escherichia coli Rosetta 2 (DE3) using pNPP as substrate after 45 mins by spectrophotometric method
# T3 sequence (P17706 whole entry): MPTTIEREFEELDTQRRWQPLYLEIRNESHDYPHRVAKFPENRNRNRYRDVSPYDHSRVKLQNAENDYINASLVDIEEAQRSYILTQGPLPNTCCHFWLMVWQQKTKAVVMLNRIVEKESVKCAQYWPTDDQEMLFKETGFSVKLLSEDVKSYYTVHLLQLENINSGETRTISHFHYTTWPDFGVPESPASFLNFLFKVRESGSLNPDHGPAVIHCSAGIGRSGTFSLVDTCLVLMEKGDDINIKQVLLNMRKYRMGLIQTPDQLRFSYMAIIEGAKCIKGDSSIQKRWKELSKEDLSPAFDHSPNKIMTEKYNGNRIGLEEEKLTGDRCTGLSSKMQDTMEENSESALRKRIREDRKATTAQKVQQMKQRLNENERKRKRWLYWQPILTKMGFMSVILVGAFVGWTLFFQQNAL
# [4] = molecular target: T4, Tyrosine-protein phosphatase non-receptor type 5 (Homo sapiens, UniProt P54829); assay: Inhibition of human PTPN5 expressed in Escherichia coli Rosetta 2 (DE3) using pNPP as substrate after 45 mins by spectrophotometric method
# T4 sequence (P54829 whole entry): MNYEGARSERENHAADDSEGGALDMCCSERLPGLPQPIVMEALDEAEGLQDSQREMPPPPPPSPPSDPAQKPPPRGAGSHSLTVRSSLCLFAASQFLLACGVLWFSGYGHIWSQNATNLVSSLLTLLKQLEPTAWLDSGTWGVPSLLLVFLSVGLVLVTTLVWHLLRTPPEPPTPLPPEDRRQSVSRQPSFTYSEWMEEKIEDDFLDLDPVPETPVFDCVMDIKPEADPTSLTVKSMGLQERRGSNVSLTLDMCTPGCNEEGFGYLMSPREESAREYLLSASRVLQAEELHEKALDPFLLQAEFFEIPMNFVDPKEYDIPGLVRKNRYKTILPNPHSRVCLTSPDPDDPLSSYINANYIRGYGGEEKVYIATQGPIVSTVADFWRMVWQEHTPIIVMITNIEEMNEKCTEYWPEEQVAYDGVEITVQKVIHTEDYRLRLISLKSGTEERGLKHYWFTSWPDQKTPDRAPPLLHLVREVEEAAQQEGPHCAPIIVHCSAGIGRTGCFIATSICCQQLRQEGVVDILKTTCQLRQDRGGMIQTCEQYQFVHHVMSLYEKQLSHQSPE
# [5] = test system: Mycobacterium tuberculosis; assay: Antitubercular activity against Mycobacterium tuberculosis H37Rv after 5 days at 200 uM relative to control; type: functional; conditions: 120 h
# Summary of the method: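 M. tuberculosis grown in liquid culture with compound at a fixed 200 μM for 5 days. Growth inhibition expressed as percent of control.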
# [6] = Inhibition of refolded rhodanese (unknown origin) preincubated with Escherichia coli GroEL/GroES for 60 mins by measuring rhodanese enzyme activity followed by compound addition by Fe(SCN)3 dye based spectrometric analysis; design: species or system Homo sapiens
# [7] = molecular target: T5, Malate dehydrogenase, mitochondrial (Sus scrofa, UniProt P00346); assay: Inhibition of refolded pig heart mitochondrial MDH preincubated with Escherichia coli GroEL/GroES for 45 mins using sodium mesoxalate as substrate followed by compound addition and measured after 20 to 30 mins by spectrometric analysis
# T5 sequence (P00346 whole entry): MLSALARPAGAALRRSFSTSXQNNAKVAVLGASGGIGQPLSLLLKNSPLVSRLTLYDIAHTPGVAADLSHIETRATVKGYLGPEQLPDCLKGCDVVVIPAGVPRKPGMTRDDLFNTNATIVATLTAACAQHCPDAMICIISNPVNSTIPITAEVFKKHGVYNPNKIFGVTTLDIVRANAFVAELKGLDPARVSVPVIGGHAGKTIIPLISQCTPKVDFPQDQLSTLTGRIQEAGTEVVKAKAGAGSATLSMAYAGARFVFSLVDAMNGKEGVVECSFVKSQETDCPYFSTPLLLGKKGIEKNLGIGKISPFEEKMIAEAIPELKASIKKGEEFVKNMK
# HSP60/HSP10 = HSP60/HSP10 (Homo sapiens, UniProt P10809); assay: Inhibition of human HSP60 expressed in Escherichia coli Rosetta 2(DE3)/human HSP10 expressed in Escherichia coli Rosetta 2(DE3) pLysS cells assessed as reduction in HSP60/HSP10-mediated denatured pig heart mitochondrial MDH refolding by measuring MDH enzyme activity using sodium mesoxalate as substrate after 40 to 60 mins by spectrometric analysis
# [8] = Cytotoxicity against human THLE3 cells assessed as reduction in cell viability after 48 hrs by Alamar blue assay; type: cell-based
# Summary of the method: (§1)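 Alamar Blue viability read-out. Human liver (THLE-3) and kidney (HEK 293) cells incubated with compound for 48 h. Tested in dose-response to derive CC50.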
# [9] = Cytotoxicity against human HEK293 cells assessed as reduction in cell viability after 48 hrs by Alamar blue assay; type: cell-based; summary of the method: as §1
# [10] = test system: Mycobacterium tuberculosis; assay: Antitubercular activity against Mycobacterium tuberculosis H37Rv after 5 days; type: functional, organism-based; conditions: 120 h
# Chain of HSP60/HSP10 (P10809 whole entry): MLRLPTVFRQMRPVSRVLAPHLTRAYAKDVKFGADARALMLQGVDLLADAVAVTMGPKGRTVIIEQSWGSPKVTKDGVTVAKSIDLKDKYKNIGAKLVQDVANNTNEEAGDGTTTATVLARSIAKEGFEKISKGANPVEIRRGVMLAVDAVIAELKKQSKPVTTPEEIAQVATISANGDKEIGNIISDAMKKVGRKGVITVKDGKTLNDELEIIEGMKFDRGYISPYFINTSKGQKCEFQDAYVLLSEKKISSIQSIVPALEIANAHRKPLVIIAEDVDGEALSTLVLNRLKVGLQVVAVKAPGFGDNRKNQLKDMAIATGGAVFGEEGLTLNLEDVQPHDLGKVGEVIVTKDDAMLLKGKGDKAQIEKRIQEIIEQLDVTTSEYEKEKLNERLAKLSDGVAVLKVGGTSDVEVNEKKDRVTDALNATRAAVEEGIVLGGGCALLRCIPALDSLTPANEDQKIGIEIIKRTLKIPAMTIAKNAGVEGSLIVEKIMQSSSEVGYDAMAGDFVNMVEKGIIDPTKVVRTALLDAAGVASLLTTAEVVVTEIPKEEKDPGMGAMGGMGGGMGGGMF
# Chain of HSP60/HSP10 (P61604 whole entry, further chain): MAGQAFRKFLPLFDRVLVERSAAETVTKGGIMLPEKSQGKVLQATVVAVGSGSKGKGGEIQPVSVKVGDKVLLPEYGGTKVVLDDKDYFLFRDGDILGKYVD
SMILES,pIC50 [1],pIC50 [2],pIC50 [3],pIC50 [4],inhibition at 200 µM [5] [%],pIC50 [6],pIC50 [7],pIC50 (HSP60/HSP10),CC50 at 48 h [8] [µM],CC50 at 48 h [9] [µM],pEC50 [10]
COc1ccccc1S(=O)(=O)Nc1ccc(-c2nc3ccccc3o2)cc1,4.23,4.27,4.28,4.36,0,< 4.00,< 4.20,< 4.00,> 100,> 100,–
Nc1ccccc1S(=O)(=O)Nc1ccc(-c2nc3cc(NS(=O)(=O)c4ccccc4N)ccc3o2)cc1,4.77,4.47,4.60,4.29,58,–,–,–,–,–,< 3.70
O=S(=O)(Nc1ccc2oc(-c3ccccc3)nc2c1)c1ccc(F)c(C(F)(F)F)c1,4.34,4.12,4.41,4.59,23,< 4.00,< 4.20,4.16,55,> 100,–
O=S(=O)(Nc1ccc2oc(-c3ccccc3)nc2c1)c1ccc(O)cc1,4.01,4.04,< 4.00,4.08,9,< 4.00,< 4.20,4.06,> 100,> 100,–
O=S(=O)(Nc1ccc2oc(-c3ccccc3)nc2c1)c1ccccc1O,4.01,4.12,< 4.00,4.17,18,< 4.00,< 4.20,4.07,32,33,–
CS(=O)(=O)Nc1ccc2oc(-c3ccccc3)nc2c1,< 4.00,< 4.00,< 4.00,< 4.00,6,< 4.00,< 4.20,< 4.00,> 100,> 100,–
O=S(=O)(Nc1ccc2oc(-c3ccccc3)nc2c1)c1cccc(Cl)c1,< 4.00,4.06,4.29,< 4.00,45,< 4.00,< 4.20,< 4.00,45,70,–
O=S(=O)(Cc1ccccc1)Nc1ccc(-c2nc3cc(NS(=O)(=O)Cc4ccccc4)ccc3o2)cc1,4.57,4.64,4.51,4.60,0,–,–,–,–,–,–
C=Cc1ccc(S(=O)(=O)Nc2ccc3oc(-c4ccc(NS(=O)(=O)c5ccc(Cl)s5)cc4)nc3c2)cc1,5.41,5.14,4.92,4.92,10,–,–,–,–,–,–
O=S(=O)(Nc1ccc2oc(-c3ccc(NS(=O)(=O)c4ccc(Cl)s4)cc3)nc2c1)c1ccc(Br)cc1,5.39,5.16,4.85,4.92,28,–,–,–,–,–,–
COc1ccc(Cl)cc1S(=O)(=O)Nc1ccc2oc(-c3ccc(NS(=O)(=O)c4ccc(Cl)s4)cc3)nc2c1,5.19,5.00,5.04,4.96,39,–,–,–,–,–,–
O=C(O)c1cccc(S(=O)(=O)Nc2ccc(-c3nc4cc(NS(=O)(=O)c5cccc(C(=O)O)c5)ccc4o3)cc2)c1,5.00,< 4.00,< 4.00,< 4.00,7,–,–,–,–,–,–
O=[N+]([O-])c1ccccc1S(=O)(=O)Nc1ccc(-c2nc3cc(NS(=O)(=O)c4ccccc4[N+](=O)[O-])ccc3o2)cc1,5.00,4.55,4.55,4.54,39,–,–,–,–,–,–
O=S(=O)(Nc1ccc2oc(-c3ccc(NS(=O)(=O)c4cccc5ccccc45)cc3)nc2c1)c1ccc(Cl)s1,5.57,5.27,4.82,5.04,0,–,–,–,–,–,–
